{"source": "paper PMC2905675", "about": "(Cell, 2010)", "key": {"[1]": {"tested_on": "capsaicin-sensitive trigeminal neurons", "experiment": "Whole cell patch clamp recordings from capsaicin-sensitive trigeminal neurons", "assay_type": "cell-based, mouse", "details": "capsaicin 1 μM"}, "TRPV1": {"tested_on": "TRPV1", "assay_type": "cell-based, rat", "details": "outside-out patches containing a single functional TRPV1 channel; capsaicin 1 μM"}, "[2]": {"tested_on": "X. laevis frog TRPV1 (xTRPV1)", "experiment": "Two-electrode voltage clamp, Xenopus oocytes expressing wild type frog TRPV1", "assay_type": "cell-based", "details": "+80 mV", "how_it_was_run": "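Frog TRPV1 coding sequence cloned from trigeminal and dorsal root ganglion RNA. cRNA made by T7 transcription; stage V–VI oocytes injected with 3–50 ng per oocyte and recorded 3-7 days later in normal frog Ringer's buffered with HEPES (pH 7.4) or MES (pH 5.5). Toxins expressed recombinantly in E. coli, His tag removed by TEV protease, concentration set from predicted 280 nm extinction coefficient.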"}, "rat TRPV1 (A657P)": {"tested_on": "rat TRPV1 (A657P)", "experiment": "Whole cell patch clamp, HEK293 cells expressing rat TRPV1", "assay_type": "cell-based", "details": "+80 mV"}, "rat TRPV1 [3]": {"target": "T1, rat TRPV1 (Rattus norvegicus, UniProt O35433)", "T1 sequence (O35433 whole entry)": "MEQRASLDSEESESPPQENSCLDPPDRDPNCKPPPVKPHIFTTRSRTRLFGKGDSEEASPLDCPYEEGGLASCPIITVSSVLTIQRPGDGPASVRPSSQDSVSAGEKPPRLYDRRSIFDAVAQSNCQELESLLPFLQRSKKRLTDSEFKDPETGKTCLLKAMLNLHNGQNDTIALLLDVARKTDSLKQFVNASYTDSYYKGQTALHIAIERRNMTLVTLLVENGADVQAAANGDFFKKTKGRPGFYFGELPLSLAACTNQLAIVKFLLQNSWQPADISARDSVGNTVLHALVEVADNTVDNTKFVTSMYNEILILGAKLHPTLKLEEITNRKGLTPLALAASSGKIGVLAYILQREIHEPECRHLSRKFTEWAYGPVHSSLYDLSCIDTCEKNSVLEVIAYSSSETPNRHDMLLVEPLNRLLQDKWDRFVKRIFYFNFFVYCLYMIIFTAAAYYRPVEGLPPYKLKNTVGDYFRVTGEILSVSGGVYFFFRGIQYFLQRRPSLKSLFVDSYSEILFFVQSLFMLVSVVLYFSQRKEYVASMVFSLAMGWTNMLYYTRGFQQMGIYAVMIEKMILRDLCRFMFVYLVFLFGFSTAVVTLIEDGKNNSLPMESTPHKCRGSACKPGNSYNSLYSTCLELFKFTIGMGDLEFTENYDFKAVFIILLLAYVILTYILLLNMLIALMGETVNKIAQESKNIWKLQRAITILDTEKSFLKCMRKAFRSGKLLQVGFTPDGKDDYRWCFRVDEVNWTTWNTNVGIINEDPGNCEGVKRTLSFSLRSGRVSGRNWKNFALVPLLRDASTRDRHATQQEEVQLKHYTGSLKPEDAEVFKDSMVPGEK", "experiment": "Whole-cell patch-clamp recording from TRPV1-expressing HEK293 cells", "assay_type": "cell-based"}, "rat TRPV1 [4]": {"target": "T1, rat TRPV1", "experiment": "Calcium imaging dose-response in TRPV1-expressing HEK293 cells", "assay_type": "cell-based", "details": "ruthenium red 10 μM co-applied"}, "FLAG-TRPV1 (rat) (rat) [5]": {"target": "FLAG-TRPV1 (rat) (rat) (UniProt O35433)", "sequence (O35433 whole entry)": "as above"}, "rat Kv2.1 F274R": {"tested_on": "rat Kv2.1 F274R", "assay_type": "cell-based", "details": "VaTx1 20 μM; n = 3-5 cells per trace"}, "rat Kv2.1 E277K": {"tested_on": "rat Kv2.1 E277K", "assay_type": "cell-based", "details": "VaTx1 20 μM; n = 3-5 cells per trace"}, "rat Kv2.1 I273Y": {"tested_on": "rat Kv2.1 I273Y", "assay_type": "cell-based", "details": "VaTx1 20 μM; n = 3-5 cells per trace"}, "FLAG-TRPV1 (rat) (rat) [6]": {"target": "FLAG-TRPV1 (rat) (rat) (UniProt O35433)", "remark": "listed apart in the source"}}, "note": "“Also recorded” adds a separate entry of the source. Where two headings read alike, the source gives them in different places. No end group written: not given here.", "data": [{"compound": "COc1cc(CNC(=O)CCCC/C=C/C(C)C)ccc1O", "note": "[capsaicin]", "values": [{"measurement": "time for evoked currents to return to baseline after washout", "setting": "[1]", "value": "≤ 10", "unit": "s"}, {"measurement": "unitary conductance of single channel events", "setting": "TRPV1", "value": 118, "unit": "pS"}, {"measurement": "sensitivity of frog TRPV1 (xTRPV1)", "setting": "[2]", "value": "responds"}, {"measurement": "sensitivity of rat TRPV1 (A657P)", "setting": "rat TRPV1 (A657P); DkTx 2 μM, VaTx3 2 μM, capsaicin 1 μM", "value": "retained sensitivity"}, {"measurement": "τoff, time constant of current decay on washout", "setting": "rat TRPV1 [3]", "value": 0.17, "unit": "min"}]}, {"compound": "N.N.N.N.N.N.N.N.N.N.N.N.N.N.[Cl-].[Cl-].[Cl-].[Cl-].[Cl-].[Cl-].[O-2].[O-2].[Ru+3].[Ru+3].[Ru+4]", "note": "[ruthenium red]", "values": [{"measurement": "effect on DkTx-evoked calcium increases", "setting": "rat TRPV1 [4]", "value": "inhibits toxin-evoked responses"}]}, {"compound": "K1 (Knot 1, N-terminal ICK peptide of DkTx-HYR)", "values": [{"measurement": "EC50 of TRPV1 activation, calcium imaging of TRPV1-expressing HEK293 cells", "setting": "FLAG-TRPV1 (rat) (rat) [5]", "value": 8.9, "unit": "µM"}]}, {"compound": "K2 (Knot 2, C-terminal ICK peptide of DkTx-HYR)", "values": [{"measurement": "EC50 of TRPV1 activation, calcium imaging of TRPV1-expressing HEK293 cells", "setting": "FLAG-TRPV1 (rat) (rat) [5]", "value": 0.97, "unit": "µM"}]}, {"compound": "VaTx1: vanillotoxin, ICK peptide from the Trinidad Chevron tarantula (Psalmopoeus cambridgei) that activates TRPV1 and inhibits Kv2.1 (SECRWFMGGCDSTLDCCKHLSCKMGLYYCAWDGTF; ends and bridges not checked; cysteine pairing not given here)", "values": [{"measurement": "effect of F274R mutation on VaTx1-mediated inhibition of Kv2.1", "setting": "rat Kv2.1 F274R", "value": "eliminated VaTx1-mediated inhibition"}, {"measurement": "effect of E277K mutation on VaTx1-mediated inhibition of Kv2.1", "setting": "rat Kv2.1 E277K", "value": "eliminated VaTx1-mediated inhibition"}, {"measurement": "VaTx1 activation of TRPV1 (A657P)", "setting": "rat TRPV1 (A657P); VaTx1 100 μM", "value": "abolished"}, {"measurement": "effect of I273Y mutation on VaTx1-mediated inhibition of Kv2.1", "setting": "rat Kv2.1 I273Y", "value": "modest effect; also recorded: no substantial effect"}, {"measurement": "activation of wild type rat TRPV1 currents", "setting": "rat TRPV1 [3]; VaTx1 100 μM, whole cell patch clamp, +80 mV", "value": "activation"}]}, {"compound": "native DkTx (double-knot toxin) (from UniProt P0CH43 1-79) (peptide)", "values": [{"measurement": "EC50 of TRPV1 activation, calcium imaging of TRPV1-expressing HEK293 cells", "setting": "FLAG-TRPV1 (rat) (rat) [6]", "value": 0.23, "unit": "µM"}]}, {"compound": "recombinant DkTx (from UniProt P0CH43 1-79) (peptide)", "values": [{"measurement": "EC50 of TRPV1 activation, calcium imaging of TRPV1-expressing HEK293 cells", "setting": "FLAG-TRPV1 (rat) (rat) [6]", "value": 0.14, "unit": "µM"}]}]}
